Drawing on ChEMBL document CHEMBL3526081 (Drug Metab Dispos, 2011), this text covers Drug metabolism, Retention_time and Km for three compounds.

The target in one data set is T1, Cytochrome P450 2B6 (Homo sapiens, UniProt P20813).
T1 sequence (P20813 whole entry): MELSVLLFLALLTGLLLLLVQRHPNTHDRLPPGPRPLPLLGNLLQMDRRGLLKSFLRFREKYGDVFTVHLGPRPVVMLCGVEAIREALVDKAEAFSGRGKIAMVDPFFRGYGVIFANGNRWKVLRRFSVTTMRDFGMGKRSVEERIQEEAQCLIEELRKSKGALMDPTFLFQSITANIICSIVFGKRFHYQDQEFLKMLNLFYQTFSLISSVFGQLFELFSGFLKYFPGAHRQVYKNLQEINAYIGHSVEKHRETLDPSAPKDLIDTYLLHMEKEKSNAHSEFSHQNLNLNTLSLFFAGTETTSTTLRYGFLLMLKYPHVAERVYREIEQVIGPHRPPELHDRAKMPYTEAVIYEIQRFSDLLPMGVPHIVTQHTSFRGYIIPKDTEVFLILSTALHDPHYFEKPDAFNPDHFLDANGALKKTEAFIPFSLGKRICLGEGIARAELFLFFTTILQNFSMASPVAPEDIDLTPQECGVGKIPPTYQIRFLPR
The data set can be described thus: Drug level in human recombinant CYP2B6 expressed in insect cells coexpressing NADPH-P450 reductase measured per pmol of enzyme treated with 50 uM cinobufagin at 37 degC after 30 mins by UFLC-DAD-ESI-MS analysis. Particulars: 0.5 h.

A short description of data set [1]: Drug level in cynomolgus monkey liver microsomes treated with 100 uM cinobufagin at 37 degC after 30 mins by UFLC-ESI-MS analysis in presence of NADPH-generating system. The class given is ADME, Macaca fascicularis. As to conditions: 0.5 h. The method, boiled down:
(§1)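 Liver microsomes (0.3 mg protein/ml) incubated with 100 µM substrate at 37°C for 30 min, in 100 mM potassium phosphate pH 7.4 with NADPH-generating system (1 mM NADP+, 10 mM glucose 6-phosphate, 1 unit/ml G6PDH, 4 mM MgCl2). Acetonitrile ≤1% final. Stopped with ice-cold acetonitrile and centrifuged. Metabolites identified by UFLC-ESI-MS and quantified by UFLC-DAD at 294 nm against authentic standard curves.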
For orientation: Liver microsomes are vesicles of endoplasmic reticulum, rich in cytochrome P450 enzymes.

The subject of data set [2] is Liver microsome. Nature of the data set: Drug level in human liver microsomes treated with 100 uM cinobufagin at 37 degC after 30 mins by UFLC-ESI-MS analysis in presence of NADPH-generating system. The class given is ADME. As to conditions: 0.5 h. The method, boiled down: as §1
Data set [3] is described as follows: Drug level in Colony-bred Chinese Bama minipig liver microsomes treated with 100 uM cinobufagin at 37 degC after 30 mins by UFLC-ESI-MS analysis in presence of NADPH-generating system. The class given is ADME, Sus scrofa. As to conditions: pig, 0.5 h. Put shortly: as §1
The target in a further data set is Cytochrome P450 2D6 (Homo sapiens, UniProt P10635). The data set can be described thus: Drug level in human recombinant CYP2D6 expressed in insect cells coexpressing NADPH-P450 reductase measured per pmol of enzyme treated with 50 uM cinobufagin at 37 degC after 30 mins by UFLC-DAD-ESI-MS analysis. Particulars: 0.5 h.
Sequence of Cytochrome P450 2D6 (P10635 whole entry): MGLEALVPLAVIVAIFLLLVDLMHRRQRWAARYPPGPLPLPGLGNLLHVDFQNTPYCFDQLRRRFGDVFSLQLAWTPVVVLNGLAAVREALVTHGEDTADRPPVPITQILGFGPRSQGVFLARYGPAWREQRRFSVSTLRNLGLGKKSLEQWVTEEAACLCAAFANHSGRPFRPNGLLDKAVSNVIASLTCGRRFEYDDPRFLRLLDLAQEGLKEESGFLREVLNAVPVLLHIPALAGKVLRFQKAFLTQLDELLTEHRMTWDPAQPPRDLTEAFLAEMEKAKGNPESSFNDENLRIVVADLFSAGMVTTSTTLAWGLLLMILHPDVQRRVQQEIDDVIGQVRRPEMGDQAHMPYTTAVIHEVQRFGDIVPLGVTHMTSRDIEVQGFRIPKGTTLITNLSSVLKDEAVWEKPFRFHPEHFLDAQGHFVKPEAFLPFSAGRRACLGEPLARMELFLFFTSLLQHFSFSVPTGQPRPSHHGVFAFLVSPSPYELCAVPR
The subject of data set [4] is Liver microsome. Nature of the data set: Retention time in Sprague-Dawley rat liver microsomes treated with 100 uM cinobufagin at 37 degC after 30 mins by UFLC-DAD-ESI-MS analysis. The class given is ADME. As to conditions: 0.5 h. Put shortly:
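Male Sprague-Dawley rat microsomes (0.3 mg/ml) were incubated with CB (100 µM) at 37°C for 30 min, with and without NADPH-generating system. Separation was on an ODS column at 40°C using an acetonitrile/0.5% formic acid water gradient at 0.4 ml/min, with DAD detection at 294 nm plus ESI-MS.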

For the next data set, the target named is Cytochrome P450 2C19 (Homo sapiens, UniProt P33261). Nature of the data set: Drug level in human recombinant CYP2C19 expressed in insect cells coexpressing NADPH-P450 reductase measured per pmol of enzyme treated with 100 uM cinobufagin at 37 degC after 30 mins by UFLC-DAD-ESI-MS analysis. Particulars: 0.5 h. The data set is classed as ADME.
Sequence of Cytochrome P450 2C19 (P33261 whole entry): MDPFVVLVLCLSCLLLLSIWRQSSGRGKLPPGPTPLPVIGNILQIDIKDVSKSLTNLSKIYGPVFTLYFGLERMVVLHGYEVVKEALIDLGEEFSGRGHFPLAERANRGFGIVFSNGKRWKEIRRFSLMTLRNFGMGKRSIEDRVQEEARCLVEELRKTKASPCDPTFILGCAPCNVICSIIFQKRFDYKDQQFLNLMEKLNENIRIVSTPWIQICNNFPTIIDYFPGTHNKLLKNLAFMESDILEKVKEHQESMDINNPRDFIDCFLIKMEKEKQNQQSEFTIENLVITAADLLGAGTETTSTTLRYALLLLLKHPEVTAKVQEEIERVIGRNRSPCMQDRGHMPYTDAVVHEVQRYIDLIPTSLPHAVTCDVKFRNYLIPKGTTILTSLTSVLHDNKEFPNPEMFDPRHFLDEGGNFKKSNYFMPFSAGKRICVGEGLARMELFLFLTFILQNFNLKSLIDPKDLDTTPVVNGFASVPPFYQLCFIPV
The test system of data set [5] is Liver microsome. The data set can be described thus: Drug level in beagle dog liver microsomes treated with 100 uM cinobufagin at 37 degC after 30 mins by UFLC-ESI-MS analysis in presence of NADPH-generating system. The class given is ADME, Canis lupus familiaris. As to conditions: 0.5 h. The method, boiled down:
as §1

In data set [6] the test system is Liver microsome. The data set can be described thus: Drug metabolism in human liver microsomes assessed as 5beta-hydroxylcinobufagin formation at 100 uM at 37 degC after 30 mins by UFLC-ESI-MS analysis in presence of NADPH-generating system. The class given is ADME. As to conditions: 0.5 h. The method, boiled down:
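CB (100 µM; acetonitrile ≤1% final) was incubated with pooled HLM (0.3 mg/ml) plus NADPH-generating system (1 mM NADP+, 10 mM glucose 6-phosphate, 1 unit/ml G6PDH, 4 mM MgCl2) in pH 7.4 phosphate buffer at 37°C for 30 min. Products were identified by UFLC-ESI-MS and quantified by UFLC-DAD at 294 nm.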

The subject of data set [7] is Liver microsome. The data set can be described thus: Drug metabolism in human liver microsomes assessed as 1alpha-hydroxylcinobufagin formation at 100 uM at 37 degC after 30 mins by UFLC-ESI-MS analysis in presence of 10 uM quinidine CYP2D6 inhibitor. The data set is classed as ADME. Particulars: 0.5 h. The method, boiled down: (§2)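 Pooled human liver microsomes (10 donors, both sexes) in 100 mM potassium phosphate pH 7.4 were incubated with CB and a selective P450 inhibitor. Reaction was started with NADPH-generating system after 3 min preincubation at 37°C and stopped with ice-cold acetonitrile. Hydroxylated products were quantified by UFLC-DAD at 294 nm; three experiments in duplicate.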

The nature of data set [8]: Drug metabolism in Colony-bred Chinese Bama minipig liver microsomes assessed as 1alpha-hydroxylcinobufagin formation at 100 uM at 37 degC after 30 mins by UFLC-ESI-MS analysis in presence of 10 uM furafylline CYP1A2 inhibitor. As to conditions: pig, 0.5 h. The data set is classed as ADME, Sus scrofa. The method, boiled down: (§3)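 Chemical inhibition: selective P450 inhibitors (furafylline, sulfaphenazole, ketoconazole) added to liver microsome incubations in 100 mM potassium phosphate pH 7.4 with NADPH-generating system at 37°C. Hydroxylated metabolite formation quantified by UFLC at 294 nm against standards. Mean ± S.D. of three experiments in duplicate.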

The nature of data set [9]: Drug metabolism in Colony-bred Chinese Bama minipig liver microsomes assessed as 1alpha-hydroxylcinobufagin formation at 100 uM at 37 degC after 30 mins by UFLC-ESI-MS analysis. The data set is classed as ADME, Sus scrofa. As to conditions: pig, 0.5 h, read-out: Km(app). Put shortly: as §1
In data set [10] the test system is Liver microsome. The data set can be described thus: Drug metabolism in beagle dog liver microsomes assessed as 1alpha-hydroxylcinobufagin formation at 100 uM at 37 degC after 30 mins by UFLC-ESI-MS analysis in presence of NADPH-generating system. The class given is ADME, Canis lupus familiaris. As to conditions: 0.5 h. Put shortly:
as §1

Data set [11] can be described thus: Drug metabolism in cynomolgus monkey liver microsomes assessed as 1alpha-hydroxylcinobufagin formation at 100 uM at 37 degC after 30 mins by UFLC-ESI-MS analysis. The class given is ADME, Macaca fascicularis. Particulars: 0.5 h, read-out: Km(app). The method, boiled down: as §1
The nature of data set [12]: Drug metabolism in Swiss-Hauschka (ICR) mouse liver microsomes assessed as 1alpha-hydroxylcinobufagin formation at 100 uM at 37 degC after 30 mins by UFLC-ESI-MS analysis in presence of 10 uM sulfaphenazole CYP2C9 inhibitor. The data set is classed as ADME. As to conditions: 0.5 h. Put shortly: as §3
The nature of data set [13]: Drug metabolism in cynomolgus monkey liver microsomes assessed as 1alpha-hydroxylcinobufagin formation at 100 uM at 37 degC after 30 mins by UFLC-ESI-MS analysis in presence of 10 uM sulfaphenazole CYP2C9 inhibitor. The class given is ADME, Macaca fascicularis. As to conditions: 0.5 h. The method, boiled down: as §3
Data set [14] relates to Liver microsome. Nature of the data set: Drug metabolism in human liver microsomes assessed as 5beta-hydroxylcinobufagin formation at 100 uM at 37 degC after 30 mins by UFLC-ESI-MS analysis in presence of 20 uM omeprazole CYP2C19 inhibitor. As to conditions: 0.5 h. The data set is classed as ADME. Put shortly:
as §2

For the compound `CC(=O)O[C@H]1[C@H]2O[C@]23[C@@H]2CC[C@@H]4C[C@@H](O)C[C@H](O)[C@]4(C)[C@H]2CC[C@]3(C)[C@H]1c1ccc(=O)oc1`, the Drug metabolism is recorded as less than 0.01 pmol/min at Cytochrome P450 2B6; “metabolite_detected” in data set [1]; “metabolite_detected” in the data set with Liver microsome [2]; “metabolite_detected” in [3]; less than 0.01 pmol/min on Cytochrome P450 2D6; less than 0.01 pmol/min on Cytochrome P450 2C19. In the data set with Liver microsome [5], the Drug metabolism entry is on record as “metabolite_detected”. Further, the Retention_time in the data set on Liver microsome [4] came to 7.35 min.

What is called Km is the concentration of substrate that gives half-maximal velocity. With `CC(=O)O[C@H]1[C@H]2O[C@]23[C@@H]2CC[C@@H]4C[C@@H](O)CC[C@]4(C)[C@H]2CC[C@]3(C)[C@H]1c1ccc(=O)oc1` [CINOBUFAGIN], the Drug metabolism entry (with Liver microsome [6]; in the data set on Liver microsome [7]; in data set [8]; in the data set on Liver microsome [10]; in data set [12]; in data set [13]) was “metabolite_detected” in each case. For the same compound, in the data set with Liver microsome [14], the Drug metabolism entry is reported as “metabolite_detected”. For the same compound, the Michaelis-Menten constant (Km) was found to be 17.2 µM in data set [9] and 34.2 µM in [11].

Regarding `CC(=O)O[C@H]1[C@H]2O[C@]23[C@@H]2CC[C@]4(O)C[C@@H](O)CC[C@]4(C)[C@H]2CC[C@]3(C)[C@H]1c1ccc(=O)oc1` [CINOBUFOTALIN], the Drug metabolism on Cytochrome P450 2B6 is listed as less than 0.01 pmol/min; in data set [1] it was “metabolite_detected”; in the data set on Liver microsome [2], “metabolite_detected”; in data set [3], “metabolite_detected”; at Cytochrome P450 2D6, less than 0.01 pmol/min; at Cytochrome P450 2C19, less than 0.01 pmol/min. For the same compound, the Drug metabolism result in the data set on Liver microsome [5] is on record as “metabolite_detected”. The Retention_time in the data set with Liver microsome [4] worked out at 7.6 min.
